Data set [1] deals with Quadruplex DNA. In words: Stabilization of 5'-FAM/3'-TAMRA labelled AR3 G-quadruplex oligonucleotide (unknown origin) assessed as change in melting temperature t1/2 at 1 uM after 16 hrs in presence of 100 mM K+ by FRET assay. It counts as nucleic-acid assay. A digest of the protocol: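 FRET melting: FAM/TAMRA dual-labelled oligos (0.25 μM) folded in 10 mM lithium cacodylate pH 7.4 with 100 mM KCl (95 °C 5 min, cooled 4 h); ligand added at 1 μM final, 16 h room temperature. FAM emission followed 30−95 °C at 1 °C/min; curves normalized 0 to 1, T1/2 at 0.5 fraction.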

The subject of data set [2] is CWR22R. As to the kind of experiment: Cytotoxicity against human 22Rv1 cells expressing full length androgen receptor H875Y point mutant assessed as reduction in cell viability after 48 hrs by MTS assay. The data set is classed as functional, cell-based. The conditions noted are these: 22Rv1, 48 h. A digest of the protocol: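 Cells kept in RPMI-1640 with 10% fetal calf serum, 37 °C, 5% CO2. Seeded, after 24 h treated with 0.0001, 0.001, 0.01, 0.1, 1 and 10 μM compound (DMSO stocks freshly diluted in medium) for 48 h. MTS added 4 h, absorbance 490 nm; IC50 from curves of % viability inhibition versus DMSO-treated cells against log concentration.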

A short description of data set [3]: Drug uptake in human PNT1A cells at 160 nM after 24 hrs by DAPI staining-based fluorescence microscopic analysis. It counts as ADME, cell-based. The note with it: 0.16 µM.
Data set [4] in a line: Drug uptake in human PC3 cells at 160 nM after 24 hrs by DAPI staining-based fluorescence microscopic analysis. It counts as ADME, cell-based. The conditions noted are these: pc-3, 24 h, 0.16 µM.
Data set [5] concerns Quadruplex DNA. As to the kind of experiment: Stabilization of AR G-quadruplex oligonucleotide in human 22Rv1 cells assessed as down-regulation of KLK3 mRNA expression at IC50 after 6 to 72 hrs by RT-PCR analysis. The data set is classed as cell-based. The method, boiled down: (§1)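 Transcripts quantified by TaqMan real-time PCR with RNaseP as normalizer; relative quantity versus untreated cells by the 2−ΔΔCt method. Panel genes measured with a 92-gene cancer-mechanism TaqMan array.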

In data set [6] the test system is Quadruplex DNA. As to the kind of experiment: Stabilization of AR G-quadruplex oligonucleotide in human LNCAP cells assessed as reduction in AR mRNA expression at IC50 after 72 hrs by RT-PCR analysis. It counts as cell-based. A digest of the protocol: (§2)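 Cells grown in RPMI-1640 with 10% fetal calf serum, 37 °C, 5% CO2, treated at an equitoxic concentration. Transcripts quantified by TaqMan real-time RT-PCR, normalized to RNaseP, expressed as relative quantity versus untreated cells (calibrator) by the 2−ΔΔCt method.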

In data set [7] the test system is Quadruplex DNA. In words: Stabilization of AR G-quadruplex oligonucleotide in human LNCAP cells assessed as down-regulation of KLK3 mRNA expression at IC50 after 72 hrs by RT-PCR analysis. The data set is classed as cell-based. A digest of the protocol:
as §2

A short description of data set [8]: Stabilization of TTTTTAGTGAGAGTGAGAGAGAGAGTGAGAGTGAGAGTGATTTTTCTGCATATAAGCAGCTGCTTTTTGCC DNA (unknown origin) assessed as inhibition of polymerase progression at G4 site by measuring reduction in full length amplified product using GGCAAAAAGCAGCTGCTTATATGCAG as primer at 12.5 to 200 nM after 30 mins in presence of 5'-end labeled [gamma32P]ATP by phosphorimaging based taq polymerase stop assay. The method, boiled down: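 Primer 5′-labeled with [γ-32P]ATP by T4 polynucleotide kinase, 37 °C, 30 min. Labeled primer (72 nM final) annealed to template (36 nM final) in 10 mM lithium cacodylate pH 7.4, with or without 10 mM KCl, by heating at 95 °C for 5 min then slow cooling.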

For data set [9], the system named is Quadruplex DNA. In words: Stabilization of AR G-quadruplex oligonucleotide in human 22Rv1 cells assessed as down-regulation of MAX mRNA expression at IC50 after 48 hrs by RT-PCR analysis. The data set is classed as cell-based. The method, boiled down:
as §1

Data set [10] concerns Quadruplex DNA. In words: Stabilization of AR G-quadruplex oligonucleotide in human 22Rv1 cells assessed as up-regulation of WNT1 mRNA expression at IC50 after 48 hrs by RT-PCR analysis. It counts as cell-based. A digest of the protocol: as §1
For data set [11], the system named is Quadruplex DNA. As to the kind of experiment: Stabilization of AR G-quadruplex oligonucleotide in human PC3 cells assessed as up-regulation of WNT1 mRNA expression at IC50 after 48 hrs by RT-PCR analysis. The data set is classed as cell-based. The method, boiled down:
(§3)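 PC-3 cells (RPMI-1640, 10% fetal calf serum) exposed at an equitoxic concentration. Expression of 92 cancer-mechanism genes measured on TaqMan Arrays. Change versus untreated cells computed by 2−ΔΔCt, with RNaseP as normalizer.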

In data set [12] the test system is Quadruplex DNA. As to the kind of experiment: Stabilization of AR G-quadruplex oligonucleotide in human 22Rv1 cells assessed as inhibition of telomerase activity at IC50 after 48 hrs by TRAP assay. The data set is classed as cell-based.
Data set [13] concerns Quadruplex DNA. In words: Stabilization of AR G-quadruplex oligonucleotide in human 22Rv1 cells assessed as reduction in AKT1 phosphorylation at S473 residues at IC50 after 48 hrs by Western immunoblot assay. It counts as cell-based.
The subject of another data set is DU-145. As to the kind of experiment: Effect on c-MYC mRNA expression in human DU145 cells at IC50 after 48 hrs by RT-PCR analysis. The data set is classed as functional, cell-based. A digest of the protocol:
as §1

The test system of data set [14] is CWR22R. In words: Synergistic cytotoxicity against human 22Rv1 cells expressing full length androgen receptor H875Y point mutant assessed as combination index for reduction in cell viability measured at ED75 Enzalutamide at 0.001 to 0.1 uM after 72 hrs by MTS assay based Chou and Talay's plot analysis. It counts as functional. A digest of the protocol: (§4)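 Cells in RPMI-1640 with 10% fetal calf serum were exposed to ligand (0.001−0.1 μM) plus enzalutamide (0.5−50 μM) at a fixed ratio, five concentrations, for 72 h at 37 °C, 5% CO2. Viability read by MTS absorbance at 490 nm after 4 h. Combination index computed at ED50 and ED75 by the Chou–Talalay method.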

Data set [15] has as its system CWR22R. In words: Synergistic cytotoxicity against human 22Rv1 cells expressing full length androgen receptor H875Y point mutant assessed as ED50 for Enzalutamide at 0.001 to 0.1 uM after 72 hrs by MTS assay. The data set is classed as functional. The note with it: 22Rv1, 72 h, read-out: ED50 (the source's name). The method, boiled down: as §4
For data set [16], the system named is Quadruplex DNA. As to the kind of experiment: Stabilization of AR G-quadruplex oligonucleotide in human 22Rv1 cells assessed as regulation of AKT1 mRNA expression at IC50 after 48 hrs by RT-PCR analysis. It counts as cell-based. The method, boiled down: as §1
The test system of data set [17] is Quadruplex DNA. As to the kind of experiment: Stabilization of AR G-quadruplex oligonucleotide in human 22Rv1 cells assessed as down-regulation of CCNE1 mRNA expression at IC50 after 48 hrs by RT-PCR analysis. The data set is classed as cell-based. The method, boiled down:
as §1

Data set [18] deals with Quadruplex DNA. As to the kind of experiment: Stabilization of AR G-quadruplex oligonucleotide in human 22Rv1 cells assessed as down-regulation of BCL2 mRNA expression at IC50 after 48 hrs by RT-PCR analysis. The data set is classed as cell-based. A digest of the protocol:
as §1

Data set [19] relates to Quadruplex DNA. In words: Stabilization of AR G-quadruplex oligonucleotide in human PC3 cells assessed as down-regulation of BAX mRNA expression at IC50 after 48 hrs by RT-PCR analysis. It counts as cell-based. A digest of the protocol:
as §3

Data set [20] concerns PC-3. As to the kind of experiment: Synergistic cytotoxicity against human PC3 cells assessed as ED75 for Enzalutamide at 0.001 to 0.1 uM after 72 hrs by MTS assay.
The test system of data set [21] is PC-3. As to the kind of experiment: Synergistic cytotoxicity against human PC3 cells assessed as combination index for reduction in cell viability measured at ED75 Enzalutamide at 0.001 to 0.1 uM after 72 hrs by MTS assay based Chou and Talay's plot analysis.

The source made the active and inactive calls. The rule behind the calls is not given here.

In the case of `CN(C)CCCn1c(=O)c2ccc3c(=O)n(CCCN(C)C)c(=O)c4c5[nH]c6ccccc6[nH]c5c(c1=O)c2c34.Cl.Cl`, the ΔTm with Quadruplex DNA [1] amounted to 31 °C. Besides, in the data set with CWR22R [2], the concentration for half-maximal inhibition (IC50) turned out to be 10 nM. Besides, the Drug uptake entry in data set [3] and in data set [4] was “Active” in each case. Further, the result with Quadruplex DNA [5], in the data set with Quadruplex DNA [9], in the data set on Quadruplex DNA [10], in the data set with Quadruplex DNA [11], in the data set on Quadruplex DNA [13] and in the data set on Quadruplex DNA [16] was Active. For the same compound, the outcome in the data set on Quadruplex DNA [17], in the data set with Quadruplex DNA [18] and in the data set with Quadruplex DNA [19] was Active. In addition, the outcome with Quadruplex DNA [6], in the data set on Quadruplex DNA [7] and in the data set on DU-145 was inactive. Further, the inhibition entry in data set [8] is “inactive”. Also, the inhibition entry in the data set on Quadruplex DNA [12] is “Active”. Besides, the CI in the data set on CWR22R [14] is given as less than 1; in the data set on PC-3 [21], greater than 1. Also, the EC50 with CWR22R [15] came out at 290 nM. For the same compound, the ED75 with PC-3 [20] was 21.1 µM.

For the origin of these results see ChEMBL document CHEMBL4411261, “Down-Regulation of the Androgen Receptor by G-Quadruplex Ligands Sensitizes Castration-Resistant Prostate Cancer Cells to Enzalutamide” (J Med Chem, 2018).
